Measured values reported in ChEMBL document CHEMBL2311404, “Synthesis, antibacterial activity and docking of 14-membered 9-O-(3-arylalkyl) oxime 11,12-cyclic carbonate ketolides” (2013).
≈ marks a conversion by molar mass, not a printed value.

Assays:
Assay type in all cases: functional
Staphylococcus aureus [1] = experiment: Antibacterial activity against erythromycin-susceptible Staphylococcus aureus ATCC 29213 by broth microdilution method
Procedure, shortened: (§1)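 MIC by broth microdilution following CLSI recommendations. Clinical isolates were identified by 16S rDNA sequencing and labeled by genotype and phenotype. S. aureus ATCC 29213 and S. pneumoniae ATCC 49619 served as control strains, with azithromycin and clarithromycin as reference agents.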

Streptococcus pyogenes [2] = experiment: Antibacterial activity against erythromycin-susceptible Streptococcus pyogenes A3 by broth microdilution method; procedure, shortened: as §1
[3] = tested on: Staphylococcus epidermidis; experiment: Antibacterial activity against methicillin-resistant, constitutive MLS-resistant Staphylococcus epidermidis E 2 by broth microdilution method
Procedure, shortened: (§2)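 Clinical isolates confirmed by 16S rDNA sequencing. MIC determined by broth microdilution following CLSI recommendations. Quality-control strains were S. aureus ATCC 29213 and S. pneumoniae ATCC 49619. Azithromycin and clarithromycin were run in parallel as reference agents.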

Streptococcus pneumoniae [4] = experiment: Antibacterial activity against penicillin-susceptible, constitutive MLS-resistant Streptococcus pneumoniae PU 27 expressing erm gene by broth microdilution method; procedure, shortened: as §2
Streptococcus pneumoniae [5] = experiment: Antibacterial activity against erythromycin-sensitive Streptococcus pneumoniae ATCC 49619 by broth microdilution method; procedure, shortened: as §1
[6] = tested on: Streptococcus dysgalactiae; experiment: Antibacterial activity against erythromycin-resistant Streptococcus dysgalactiae A1 expressing efflux pump by broth microdilution method; procedure, shortened: as §2
Streptococcus pneumoniae [7] = experiment: Antibacterial activity against penicillin-susceptible Streptococcus pneumoniae PU 09 expressing mef gene by broth microdilution method; procedure, shortened: as §1
Staphylococcus aureus [8] = experiment: Antibacterial activity against methicillin-resistant, inducible MLS-resistant Staphylococcus aureus PU 32 expressing ermA gene by broth microdilution method; procedure, shortened: as §2
Streptococcus pneumoniae [9] = experiment: Antibacterial activity against penicillin-resistant, constitutive MLS-resistant Streptococcus pneumoniae PU 11 expressing erm and mef genes by broth microdilution method; procedure, shortened: as §2
[10] = tested on: Staphylococcus epidermidis; experiment: Antibacterial activity against methicillin-susceptible, inducible MLS-resistant Staphylococcus epidermidis E 1 by broth microdilution method; procedure, shortened: as §2
Staphylococcus hominis = experiment: Antibacterial activity against methicillin-resistant, inducible MLS-resistant, coagulase-deficient Staphylococcus hominis E 3 by broth microdilution method; procedure, shortened: as §2
Streptococcus pyogenes [11] = experiment: Antibacterial activity against constitutive MLS-resistant Streptococcus pyogenes A2 by broth microdilution method; procedure, shortened: as §2
[12] = tested on: Staphylococcus haemolyticus; experiment: Antibacterial activity against methicillin-resistant, constitutive MLS-resistant, coagulase-deficient Staphylococcus haemolyticus PU 19 expressing ermA gene by broth microdilution method; procedure, shortened: as §2
Staphylococcus aureus [13] = experiment: Antibacterial activity against methicillin-resistant, constitutive MLS-resistant Staphylococcus aureus PU 20 expressing ermC gene by broth microdilution method; procedure, shortened: as §2
Staphylococcus aureus [14] = experiment: Antibacterial activity against methicillin-sensitive, inducible MLS-resistant Staphylococcus aureus PU 64 expressing ermA gene by broth microdilution method; procedure, shortened: as §2

SMILES	MIC (Staphylococcus aureus [1]) [µg/mL]	MIC (Streptococcus pyogenes [2]) [µg/mL]	MIC [3] [µg/mL]	MIC (Streptococcus pneumoniae [4]) [µg/mL]	MIC (Streptococcus pneumoniae [5]) [µg/mL]	MIC [6] [µg/mL]	MIC (Streptococcus pneumoniae [7]) [µg/mL]	MIC (Staphylococcus aureus [8]) [µg/mL]	MIC (Streptococcus pneumoniae [9]) [µg/mL]	MIC [10] [µg/mL]	MIC (Staphylococcus hominis) [µg/mL]	MIC (Streptococcus pyogenes [11]) [µg/mL]	MIC [12] [µg/mL]	MIC (Staphylococcus aureus [13]) [µg/mL]	MIC (Staphylococcus aureus [14]) [µg/mL]
CC[C@H]1OC(=O)[C@H](C)C(=O)[C@H](C)[C@@H](O[C@@H]2O[C@H](C)C[C@H](N(C)C)[C@H]2O)[C@](C)(OC)C[C@@H](C)/C(=N\OCC#Cc2ccc3[nH]ccc3c2)[C@H](C)[C@H]2OC(=O)O[C@@]21C	1 (≈ 1.28 µM)	0.5 (≈ 0.639 µM)	> 256	4 (≈ 5.12 µM)	0.5 (≈ 0.639 µM)	2 (≈ 2.56 µM)	2 (≈ 2.56 µM)	2 (≈ 2.56 µM)	128 (≈ 164 µM)	2 (≈ 2.56 µM)	8 (≈ 10.2 µM)	128 (≈ 164 µM)	–	–	–
CC[C@H]1OC(=O)[C@H](C)C(=O)[C@H](C)[C@@H](O[C@@H]2O[C@H](C)C[C@H](N(C)C)[C@H]2O)[C@](C)(OC)C[C@@H](C)/C(=N\OCCCc2cnc3ccccc3c2)[C@H](C)[C@H]2OC(=O)O[C@@]21C	0.5 (≈ 0.627 µM)	0.016 (≈ 0.0201 µM)	> 256	1 (≈ 1.25 µM)	0.064 (≈ 0.0802 µM)	0.5 (≈ 0.627 µM)	0.5 (≈ 0.627 µM)	1 (≈ 1.25 µM)	64 (≈ 80.2 µM)	0.5 (≈ 0.627 µM)	2 (≈ 2.51 µM)	32 (≈ 40.1 µM)	> 256	> 256	1 (≈ 1.25 µM)
CC[C@H]1OC(=O)[C@H](C)[C@@H](O[C@H]2C[C@@](C)(OC)[C@@H](O)[C@H](C)O2)[C@H](C)[C@@H](O[C@@H]2O[C@H](C)C[C@H](N(C)C)[C@H]2O)[C@](C)(O)C[C@@H](C)CN(C)[C@H](C)[C@@H](O)[C@]1(C)O [AZITHROMYCIN]	1 (≈ 1.34 µM)	0.125 (≈ 0.167 µM)	> 256	64 (≈ 85.4 µM)	0.25 (≈ 0.334 µM)	32 (≈ 42.7 µM)	8 (≈ 10.7 µM)	8 (≈ 10.7 µM)	> 256	> 256	> 256	> 256	> 256	> 256	8 (≈ 10.7 µM)
CC[C@H]1OC(=O)[C@H](C)C(=O)[C@H](C)[C@@H](O[C@@H]2O[C@H](C)C[C@H](N(C)C)[C@H]2O)[C@](C)(OC)C[C@@H](C)/C(=N\OCC#Cc2cncnc2)[C@H](C)[C@H]2OC(=O)O[C@@]21C	0.125 (≈ 0.168 µM)	0.016 (≈ 0.0215 µM)	> 256	0.25 (≈ 0.336 µM)	0.032 (≈ 0.043 µM)	0.125 (≈ 0.168 µM)	0.25 (≈ 0.336 µM)	0.125 (≈ 0.168 µM)	128 (≈ 172 µM)	0.064 (≈ 0.0859 µM)	0.064 (≈ 0.0859 µM)	128 (≈ 172 µM)	256 (≈ 344 µM)	256 (≈ 344 µM)	0.064 (≈ 0.0859 µM)
CC[C@H]1OC(=O)[C@H](C)C(=O)[C@H](C)[C@@H](O[C@@H]2O[C@H](C)C[C@H](N(C)C)[C@H]2O)[C@](C)(OC)C[C@@H](C)/C(=N\OCC#Cc2ccnc3ccccc23)[C@H](C)[C@H]2OC(=O)O[C@@]21C	0.5 (≈ 0.63 µM)	0.016 (≈ 0.0202 µM)	64 (≈ 80.6 µM)	1 (≈ 1.26 µM)	0.016 (≈ 0.0202 µM)	0.25 (≈ 0.315 µM)	0.5 (≈ 0.63 µM)	0.5 (≈ 0.63 µM)	32 (≈ 40.3 µM)	0.25 (≈ 0.315 µM)	0.25 (≈ 0.315 µM)	32 (≈ 40.3 µM)	64 (≈ 80.6 µM)	–	–
CC[C@H]1OC(=O)[C@H](C)C(=O)[C@H](C)[C@@H](O[C@@H]2O[C@H](C)C[C@H](N(C)C)[C@H]2O)[C@](C)(OC)C[C@@H](C)/C(=N\OCC#Cc2cccs2)[C@H](C)[C@H]2OC(=O)O[C@@]21C	1 (≈ 1.34 µM)	0.25 (≈ 0.334 µM)	64 (≈ 85.5 µM)	4 (≈ 5.34 µM)	0.25 (≈ 0.334 µM)	1 (≈ 1.34 µM)	1 (≈ 1.34 µM)	1 (≈ 1.34 µM)	64 (≈ 85.5 µM)	1 (≈ 1.34 µM)	1 (≈ 1.34 µM)	32 (≈ 42.7 µM)	64 (≈ 85.5 µM)	–	–
CC[C@H]1OC(=O)[C@H](C)C(=O)[C@H](C)[C@@H](O[C@@H]2O[C@H](C)C[C@H](N(C)C)[C@H]2O)[C@](C)(OC)C[C@@H](C)/C(=N\OCC#Cc2cccc3cnccc23)[C@H](C)[C@H]2OC(=O)O[C@@]21C	0.064 (≈ 0.0806 µM)	≤ 0.008	64 (≈ 80.6 µM)	0.125 (≈ 0.157 µM)	0.016 (≈ 0.0202 µM)	0.125 (≈ 0.157 µM)	0.125 (≈ 0.157 µM)	0.125 (≈ 0.157 µM)	32 (≈ 40.3 µM)	0.064 (≈ 0.0806 µM)	0.125 (≈ 0.157 µM)	32 (≈ 40.3 µM)	64 (≈ 80.6 µM)	–	–
